Assay results taken from ChEMBL document CHEMBL4680165, “β-Lactams with antiproliferative and antiapoptotic activity in breast and chemoresistant colon cancer cells” (Eur J Med Chem, 2020).

Key:
MCF7 = test: Antiproliferative activity against human MCF7 cells assessed as reduction in cell viability after 72 hrs by alamar blue assay; assay type: functional, cell-based; settings: MCF7, 72 h
In short: (§1)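 Cells seeded at 5 x 10^3/well (MCF-7) or 1 x 10^4/well (HT-29, HEK-293T) and treated after 24 h with serial dilutions (0.001-100 µM) in 1% v/v ethanol vehicle. Alamar Blue 10% v/v added at 72 h, then 3-5 h at 37 °C in the dark; fluorescence ex 530/em 590 nm. Viability relative to vehicle; IC50 from dose-response curves; mean of three experiments in triplicate.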

HT-29 = test: Antiproliferative activity against human HT-29 cells assessed as reduction in cell viability after 72 hrs by alamar blue assay; assay type: functional, cell-based; settings: HT-29, 72 h; in short: as §1
[1] = Selectivity index, ratio of IC50 for human MCF7 cells to IC50 for human HT-29 cells assessed as reduction in cell viability after 72 hrs by alamar blue assay; assay type: functional

| Structure (SMILES) | IC50 (MCF7) [nM] | IC50 (HT-29) [nM] | Ratio IC50 [1] |
| --- | --- | --- | --- |
| COc1ccc([C@H]2[C@H](Oc3ccccc3)C(=O)N2c2cc(OC)c(OC)c(OC)c2)cc1Br | 818 | 577 | 1.42 |
| COc1ccc([C@H]2CC(=O)N2c2cc(OC)c(OC)c(OC)c2)cc1Cl | 140 | 154 | 0.91 |
| COc1ccc([C@H]2[C@H](O)C(=O)N2c2cc(OC)c(OC)c(OC)c2)cc1I | 100 | 21 | 4.77 |
| COc1ccc([C@H]2[C@H](c3ccccc3)C(=O)N2c2cc(OC)c(OC)c(OC)c2)cc1Cl | 230 | 24 | 9.58 |
| C=C(C)[C@@H]1C(=O)N(c2cc(OC)c(OC)c(OC)c2)[C@H]1c1ccc(OC)c(Cl)c1 | 270 | 480 | 0.56 |
| COc1ccc([C@@H]2N(c3cc(OC)c(OC)c(OC)c3)C(=O)C2(Cl)Cl)cc1C | 747 | 319 | 2.34 |
| COc1ccc([C@H]2[C@H](Cl)C(=O)N2c2cc(OC)c(OC)c(OC)c2)cc1Cl | 91 | 144 | 0.63 |
| C=C[C@@H]1C(=O)N(c2cc(OC)c(OC)c(OC)c2)[C@H]1c1ccc(OC)c(C)c1 | 328 | 197 | 1.67 |
| COc1ccc([C@H]2CC(=O)N2c2cc(OC)c(OC)c(OC)c2)cc1I | 821 | 260 | 3.16 |
| COc1ccc([C@H]2[C@H](Oc3ccccc3)C(=O)N2c2cc(OC)c(OC)c(OC)c2)cc1F (relative stereo) | 73 | 155 | 0.47 |
| COc1ccc([C@H]2[C@H](c3ccccc3)C(=O)N2c2cc(OC)c(OC)c(OC)c2)cc1Br | 651 | 325 | 2 |
| C=C[C@@H]1C(=O)N(c2cc(OC)c(OC)c(OC)c2)[C@H]1c1ccc(OC)c(Cl)c1 | 120 | 293 | 0.41 |

More lines, main results first:

| IC50 (MCF7) [nM] | IC50 (HT-29) [nM] | Structure (SMILES) | Ratio IC50 [1] |
| --- | --- | --- | --- |
| 483 | 238 | COc1ccc([C@H]2[C@H](N)C(=O)N2c2cc(OC)c(OC)c(OC)c2)cc1F | 2.03 |
| 1120 | 1540 | COc1ccc([C@@H]2N(c3cc(OC)c(OC)c(OC)c3)C(=O)C2(Cl)Cl)cc1Br | 0.73 |
| 208 | 232 | COc1ccc([C@H]2[C@H](Oc3ccccc3)C(=O)N2c2cc(OC)c(OC)c(OC)c2)cc1I | 0.9 |
| 38 | 37 | C=C[C@@H]1C(=O)N(c2cc(OC)c(OC)c(OC)c2)[C@H]1c1ccc(OC)c(F)c1 |  |
| 885 | 251 | COc1ccc([C@@H]2N(c3cc(OC)c(OC)c(OC)c3)C(=O)C2(Cl)Cl)cc1I | 3.53 |
| 462 | 153 | COc1ccc([C@H]2[C@H](c3ccccc3)C(=O)N2c2cc(OC)c(OC)c(OC)c2)cc1C | 3.02 |
| 2240 | 313 | COc1ccc([C@H]2[C@H](Oc3ccccc3)C(=O)N2c2cc(OC)c(OC)c(OC)c2)cc1C | 7.14 |
| 173 | 117 | COc1ccc([C@@H]2N(c3cc(OC)c(OC)c(OC)c3)C(=O)C2(Cl)Cl)cc1F | 1.48 |
| 15 | 22 | COc1ccc([C@H]2[C@H](c3ccccc3)C(=O)N2c2cc(OC)c(OC)c(OC)c2)cc1 | 0.68 |
| 773 | 358 | C=C(C)[C@@H]1C(=O)N(c2cc(OC)c(OC)c(OC)c2)[C@H]1c1ccc(OC)c(C)c1 | 2.16 |
| 433 | 222 | COc1ccc([C@H]2[C@H](Cl)C(=O)N2c2cc(OC)c(OC)c(OC)c2)cc1C | 1.95 |
| 40 | 15 | COc1ccc([C@H]2[C@H](Cl)C(=O)N2c2cc(OC)c(OC)c(OC)c2)cc1F |  |
